From ChEMBL document CHEMBL1152600, “Dibenzazecine scaffold rebuilding--is the flexibility always essential for high dopamine receptor affinities?” (Bioorg Med Chem, 2009)
Calls of active or inactive are those of the source. The calls are words filed in the database; no cut-off is given here.

Assays:
D(2) dopamine receptor [1] = biological target: T1, D(2) dopamine receptor (Homo sapiens, UniProt P14416); test: Agonist activity at human dopamine D2L receptor expressed in HEK293 cells assessed as intracellular calcium by fluorescence microplate reader; type: functional, cell-based
Method in brief: (§1)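 Human receptor in HEK293 cells, loaded 45 min at 37 °C with Oregon Green 488 BAPTA-1/AM plus Pluronic F-127 in Krebs-HEPES buffer (pH 7.4). Cells were suspended, plated and held 30 min at 37 °C, 5% CO2. Test compound was injected at rising concentrations. Fluorescence was read at ex 485/em 520 nm for 30 s. Maximum intensity was fitted with a sigmoidal curve. At least two experiments, 4 or 6 replicates each.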

D(2) dopamine receptor [2] = biological target: T1, D(2) dopamine receptor; test: Antagonist activity at human dopamine D2L receptor expressed in HEK293 cells assessed as quinpirole-induced intracellular calcium by fluorescence microplate reader; type: functional, cell-based
Method in brief: (§2)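 They were then injected with standard agonist at 1 µM final: SKF 38393 for D1, quinpirole for D2L. Fluorescence was read at ex 485/em 520 nm for 30 s. Peak signal was fitted with a sigmoidal curve. At least two experiments, 4 or 6 replicates each.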

D(1A) dopamine receptor [3] = biological target: T2, D(1A) dopamine receptor (Homo sapiens, UniProt P21728); test: Agonist activity at human dopamine D1 receptor expressed in HEK293 cells assessed as intracellular calcium by fluorescence microplate reader; type: functional, cell-based; method in brief: as §1
D(1A) dopamine receptor [4] = biological target: T2, D(1A) dopamine receptor; test: Antagonist activity at human dopamine D1 receptor expressed in HEK293 cells assessed as SKF-38393-induced intracellular calcium by fluorescence microplate reader; type: functional, cell-based; method in brief: as §2
D(1B) dopamine receptor = D(1B) dopamine receptor (Homo sapiens, UniProt P21918); test: Displacement of [3H]SCH23390 from human dopamine D5 receptor expressed in CHO cells by scintillation counting; type: cell-based
D(1A) dopamine receptor [5] = biological target: T2, D(1A) dopamine receptor; test: Displacement of [3H]SCH23390 from human dopamine D1 receptor expressed in CHO cells by scintillation counting; type: cell-based
D(2) dopamine receptor [6] = biological target: T1, D(2) dopamine receptor; test: Displacement of [3H]spiperone from human dopamine D2L receptor expressed in CHO cells by scintillation counting; type: cell-based
D(4) dopamine receptor = biological target: T3, D(4) dopamine receptor (Homo sapiens, UniProt P21917); test: Displacement of [3H]spiperone from human dopamine D4 receptor expressed in CHO cells by scintillation counting; type: cell-based
T3 sequence (P21917 whole entry): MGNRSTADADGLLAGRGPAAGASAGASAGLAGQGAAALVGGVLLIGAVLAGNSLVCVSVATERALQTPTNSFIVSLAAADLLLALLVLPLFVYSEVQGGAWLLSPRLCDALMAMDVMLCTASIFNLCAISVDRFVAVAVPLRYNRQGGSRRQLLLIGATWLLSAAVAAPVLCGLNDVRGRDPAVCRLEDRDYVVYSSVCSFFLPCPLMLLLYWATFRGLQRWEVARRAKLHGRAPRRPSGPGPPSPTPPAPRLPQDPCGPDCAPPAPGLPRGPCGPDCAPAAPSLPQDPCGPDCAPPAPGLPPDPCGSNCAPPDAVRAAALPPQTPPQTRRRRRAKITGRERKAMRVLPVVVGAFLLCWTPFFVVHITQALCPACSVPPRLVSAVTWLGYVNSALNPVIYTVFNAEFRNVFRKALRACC

D(3) dopamine receptor [7] = biological target: D(3) dopamine receptor (Rattus norvegicus, UniProt P19020); test: Displacement of [3H]spiperone from rat dopamine D3 receptor expressed in CHO cells by scintillation counting; type: cell-based
D(3) dopamine receptor [8] = biological target: D(3) dopamine receptor (Homo sapiens, UniProt P35462); test: Displacement of [3H]spiperone from human dopamine D3 receptor expressed in CHO cells by scintillation counting; type: cell-based
Sequence of D(3) dopamine receptor (Homo sapiens, UniProt P35462) (P35462 whole entry): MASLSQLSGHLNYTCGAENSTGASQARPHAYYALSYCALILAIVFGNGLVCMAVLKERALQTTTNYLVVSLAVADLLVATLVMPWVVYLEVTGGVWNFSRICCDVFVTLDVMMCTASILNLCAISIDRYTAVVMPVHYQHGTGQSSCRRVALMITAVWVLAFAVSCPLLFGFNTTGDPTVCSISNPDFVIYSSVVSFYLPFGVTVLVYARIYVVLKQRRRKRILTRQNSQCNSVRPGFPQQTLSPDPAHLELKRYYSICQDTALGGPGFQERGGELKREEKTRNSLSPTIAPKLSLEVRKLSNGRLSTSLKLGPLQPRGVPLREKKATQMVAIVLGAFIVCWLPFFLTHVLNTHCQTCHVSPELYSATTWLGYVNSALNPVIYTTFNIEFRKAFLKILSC

Sequence of D(1B) dopamine receptor (P21918 whole entry): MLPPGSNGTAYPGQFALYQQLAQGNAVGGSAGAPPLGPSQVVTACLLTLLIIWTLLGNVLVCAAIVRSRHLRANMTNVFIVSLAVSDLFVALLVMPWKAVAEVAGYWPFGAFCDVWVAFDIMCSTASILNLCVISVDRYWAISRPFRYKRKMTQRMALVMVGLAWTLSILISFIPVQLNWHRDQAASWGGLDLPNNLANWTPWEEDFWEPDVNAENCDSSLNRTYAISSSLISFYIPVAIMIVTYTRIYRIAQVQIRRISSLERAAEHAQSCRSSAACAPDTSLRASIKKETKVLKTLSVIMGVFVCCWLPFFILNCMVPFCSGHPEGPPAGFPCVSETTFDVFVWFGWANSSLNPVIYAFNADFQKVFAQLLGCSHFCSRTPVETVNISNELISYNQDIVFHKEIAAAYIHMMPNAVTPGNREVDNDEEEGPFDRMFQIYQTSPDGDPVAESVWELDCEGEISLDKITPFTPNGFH
T2 sequence (P21728 whole entry): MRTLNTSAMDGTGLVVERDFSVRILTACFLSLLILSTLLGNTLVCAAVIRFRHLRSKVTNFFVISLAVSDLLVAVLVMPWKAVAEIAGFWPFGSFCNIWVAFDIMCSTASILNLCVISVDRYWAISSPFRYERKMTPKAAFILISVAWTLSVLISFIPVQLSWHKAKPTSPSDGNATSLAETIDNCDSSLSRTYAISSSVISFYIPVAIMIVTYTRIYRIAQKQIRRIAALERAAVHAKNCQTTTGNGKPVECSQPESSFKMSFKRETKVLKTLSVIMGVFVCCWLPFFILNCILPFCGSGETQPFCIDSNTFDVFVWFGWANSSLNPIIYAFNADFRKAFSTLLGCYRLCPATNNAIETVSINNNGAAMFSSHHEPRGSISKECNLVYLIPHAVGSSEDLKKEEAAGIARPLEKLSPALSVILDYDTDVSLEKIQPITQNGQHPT
T1 sequence (P14416 whole entry): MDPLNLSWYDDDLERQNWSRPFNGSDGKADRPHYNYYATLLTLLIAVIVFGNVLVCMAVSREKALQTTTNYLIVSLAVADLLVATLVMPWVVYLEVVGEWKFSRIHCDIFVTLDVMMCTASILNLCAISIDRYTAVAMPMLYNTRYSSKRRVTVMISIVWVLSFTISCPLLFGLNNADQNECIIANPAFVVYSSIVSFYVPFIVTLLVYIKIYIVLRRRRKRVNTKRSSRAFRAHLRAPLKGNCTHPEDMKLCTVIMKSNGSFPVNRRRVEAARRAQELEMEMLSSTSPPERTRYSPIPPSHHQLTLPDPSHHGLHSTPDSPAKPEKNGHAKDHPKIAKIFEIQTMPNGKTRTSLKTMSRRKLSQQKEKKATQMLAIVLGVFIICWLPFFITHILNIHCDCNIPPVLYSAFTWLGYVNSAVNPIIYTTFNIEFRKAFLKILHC
Sequence of D(3) dopamine receptor (Rattus norvegicus, UniProt P19020) (P19020 whole entry): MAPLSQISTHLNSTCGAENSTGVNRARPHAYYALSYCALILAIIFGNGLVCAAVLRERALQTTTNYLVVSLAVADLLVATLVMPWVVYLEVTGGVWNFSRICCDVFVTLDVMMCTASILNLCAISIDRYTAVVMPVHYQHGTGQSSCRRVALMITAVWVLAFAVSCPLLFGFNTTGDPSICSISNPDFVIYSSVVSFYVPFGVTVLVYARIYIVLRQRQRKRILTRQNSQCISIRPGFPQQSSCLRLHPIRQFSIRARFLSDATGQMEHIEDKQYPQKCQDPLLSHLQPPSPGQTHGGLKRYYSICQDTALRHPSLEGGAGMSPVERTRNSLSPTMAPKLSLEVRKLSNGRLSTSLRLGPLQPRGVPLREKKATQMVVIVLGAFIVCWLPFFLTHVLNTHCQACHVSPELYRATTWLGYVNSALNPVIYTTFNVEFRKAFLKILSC

SMILES: CN1CCc2ccccc2Cc2ccc(O)cc2CC1
- Activity (D(2) dopamine receptor [1]): inactive
- Activity (D(2) dopamine receptor [2]): Active
- Activity (D(1A) dopamine receptor [3]): inactive
- Activity (D(1A) dopamine receptor [4]): Active

SMILES: COc1ccc2c(c1)CCCN1Cc3ccccc3C21 (stereo unspecified)
- Activity (D(1A) dopamine receptor [3]): inactive
- Activity (D(1A) dopamine receptor [4]): Active

SMILES: COc1cc2c(cc1O)[C@@H]1Cc3ccc(O)c(OC)c3CN1CC2 [STEPHOLIDINE]
- Ki (D(1B) dopamine receptor): 4.4 nM
- Activity (D(2) dopamine receptor [1]): inactive
- Activity (D(2) dopamine receptor [2]): Active
- Activity (D(1A) dopamine receptor [3]): inactive
- Ki (D(1A) dopamine receptor [5]): 5.9 nM
- Ki (D(2) dopamine receptor [6]): 974 nM
- Activity (D(1A) dopamine receptor [4]): Active
- Ki (D(4) dopamine receptor): 3.75 µM
- Ki (D(3) dopamine receptor [7]): 30 nM

SMILES: Cc1ccccc1CC1c2ccc(O)cc2CCN1C (stereo unspecified)
- Activity (D(2) dopamine receptor [1]): inactive
- Activity (D(2) dopamine receptor [2]): Active
- Activity (D(1A) dopamine receptor [3]): inactive
- Ki (D(1A) dopamine receptor [5]): 3020 nM
- Ki (D(2) dopamine receptor [6]): 2720 nM
- Activity (D(1A) dopamine receptor [4]): Active

SMILES: COc1ccc2c(c1)CCN(C)C2Cc1ccccc1C (stereo unspecified)
- Ki (D(3) dopamine receptor [8]): > 10 µM
- Ki (D(1B) dopamine receptor): > 10000 nM
- Activity (D(2) dopamine receptor [1]): inactive
- Activity (D(2) dopamine receptor [2]): Active
- Activity (D(1A) dopamine receptor [3]): inactive
- Ki (D(1A) dopamine receptor [5]): 2350 nM
- Ki (D(2) dopamine receptor [6]): 7370 nM
- Activity (D(1A) dopamine receptor [4]): Active
- Ki (D(4) dopamine receptor): 6.64 µM

SMILES: CN1CCCc2cc(O)ccc2Cc2ccccc2C1
- Ki (D(1B) dopamine receptor): 1810 nM
- Activity (D(1A) dopamine receptor [3]): inactive
- Ki (D(1A) dopamine receptor [5]): 2070 nM
- Activity (D(1A) dopamine receptor [4]): Active

SMILES: COc1ccc2c(c1)CCCN(C)Cc1ccccc1C2
- Ki (D(3) dopamine receptor [8]): > 10 µM
- Ki (D(1B) dopamine receptor): > 10000 nM
- Activity (D(2) dopamine receptor [1]): inactive
- Activity (D(2) dopamine receptor [2]): Active
- Activity (D(1A) dopamine receptor [3]): inactive
- Ki (D(1A) dopamine receptor [5]): 1260 nM
- Ki (D(2) dopamine receptor [6]): > 10000 nM
- Activity (D(1A) dopamine receptor [4]): Active
- Ki (D(4) dopamine receptor): > 10 µM

SMILES: COc1ccc2c(c1)CCN(C)CCc1ccccc1C2
- Activity (D(2) dopamine receptor [1]): inactive
- Activity (D(2) dopamine receptor [2]): Active
- Activity (D(1A) dopamine receptor [3]): inactive
- Activity (D(1A) dopamine receptor [4]): Active
- Ki (D(4) dopamine receptor): 0.0434 µM

SMILES: Oc1ccc2c(c1)CCN1Cc3ccccc3CC21 (stereo unspecified)
- Ki (D(3) dopamine receptor [8]): 0.306 µM
- Ki (D(1B) dopamine receptor): 41.1 nM
- Activity (D(2) dopamine receptor [1]): inactive
- Activity (D(2) dopamine receptor [2]): Active
- Activity (D(1A) dopamine receptor [3]): inactive
- Ki (D(1A) dopamine receptor [5]): 136 nM
- Ki (D(2) dopamine receptor [6]): 486 nM
- Activity (D(1A) dopamine receptor [4]): Active
- Ki (D(4) dopamine receptor): 5.09 µM

SMILES: COc1ccc2c(c1)CCN1Cc3ccccc3CC21 (stereo unspecified)
- Ki (D(3) dopamine receptor [8]): 0.251 µM
- Ki (D(1B) dopamine receptor): 185 nM
- Activity (D(2) dopamine receptor [1]): inactive
- Activity (D(2) dopamine receptor [2]): Active
- Activity (D(1A) dopamine receptor [3]): inactive
- Ki (D(1A) dopamine receptor [5]): 183 nM
- Ki (D(2) dopamine receptor [6]): 320 nM
- Activity (D(1A) dopamine receptor [4]): Active
- Ki (D(4) dopamine receptor): 2.56 µM

SMILES: Oc1cc2c(cc1O)[C@H]1c3ccccc3CN[C@@H]1CC2
- Activity (D(2) dopamine receptor [1]): inactive
- Activity (D(2) dopamine receptor [2]): Active
- Activity (D(1A) dopamine receptor [3]): inactive
- Activity (D(1A) dopamine receptor [4]): Active

SMILES: COc1ccc2c(c1)CCN(C)Cc1ccccc1CC2
- Ki (D(3) dopamine receptor [8]): > 10 µM
- Ki (D(1B) dopamine receptor): 1510 nM
- Activity (D(2) dopamine receptor [1]): inactive
- Activity (D(2) dopamine receptor [2]): Active
- Activity (D(1A) dopamine receptor [3]): inactive
- Ki (D(1A) dopamine receptor [5]): 1730 nM
- Ki (D(2) dopamine receptor [6]): > 10000 nM
- Activity (D(1A) dopamine receptor [4]): Active
- Ki (D(4) dopamine receptor): > 10 µM

SMILES: CCc1cc(OC)ccc1C1Cc2ccccc2CN1C (stereo unspecified)
- Ki (D(3) dopamine receptor [8]): > 10 µM
- Ki (D(1B) dopamine receptor): > 10000 nM
- Activity (D(2) dopamine receptor [1]): inactive
- Activity (D(2) dopamine receptor [2]): Active
- Activity (D(1A) dopamine receptor [3]): inactive
- Ki (D(1A) dopamine receptor [5]): > 10000 nM
- Ki (D(2) dopamine receptor [6]): > 10000 nM
- Activity (D(1A) dopamine receptor [4]): Active
- Ki (D(4) dopamine receptor): > 10 µM

SMILES: CN1CCc2cc(O)ccc2CCc2ccccc2C1
- Activity (D(2) dopamine receptor [1]): inactive
- Activity (D(2) dopamine receptor [2]): Active
- Activity (D(1A) dopamine receptor [3]): inactive
- Activity (D(1A) dopamine receptor [4]): Active

SMILES: COc1ccc2c(c1)CCN1CCc3ccccc3C21 (stereo unspecified)
- Activity (D(2) dopamine receptor [1]): inactive
- Activity (D(2) dopamine receptor [2]): Active
- Activity (D(1A) dopamine receptor [3]): inactive
- Ki (D(1A) dopamine receptor [5]): 2120 nM
- Activity (D(1A) dopamine receptor [4]): Active

SMILES: Oc1ccc2c(c1)CCN1CCc3ccccc3C21 (stereo unspecified)
- Ki (D(3) dopamine receptor [8]): > 10 µM
- Ki (D(1B) dopamine receptor): > 10000 nM
- Activity (D(2) dopamine receptor [1]): inactive
- Activity (D(2) dopamine receptor [2]): Active
- Activity (D(1A) dopamine receptor [3]): inactive
- Ki (D(1A) dopamine receptor [5]): > 10000 nM
- Ki (D(2) dopamine receptor [6]): > 10000 nM
- Activity (D(1A) dopamine receptor [4]): Active
- Ki (D(4) dopamine receptor): > 10 µM
